Reference: ChEMBL document CHEMBL1124311, “Synthesis and antiallergy activity of 4-(diarylhydroxymethyl)-1-[3-(aryloxy)propyl]piperidines and structurally related compounds” (J Med Chem, 1989)
Calls of active or inactive are those of the source. No cut-off for these calls is given here.

Columns and labels:
Rattus norvegicus [1] = assay: Oral antiallergy activity in the passive foot anaphylaxis (PFA) model of rat, at a dose of 3.16 (mg/kg); Activity between positive and negative control groups; type: functional, organism-based
Rattus norvegicus [2] = assay: Oral antiallergy activity in the passive foot anaphylaxis (PFA) model of rat, at a dose of 1.0 (mg/kg); not significantly different from negative control group; type: functional, organism-based
Rattus norvegicus [3] = assay: Oral antiallergy activity in the passive foot anaphylaxis (PFA) model of rat, at a dose of 10 (mg/kg); Activity greater than positive control group; type: functional, organism-based
Rattus norvegicus [4] = assay: Oral antiallergy activity in the passive foot anaphylaxis (PFA) model of rat, at a dose of 3.16 (mg/kg); not significantly different from negative control group; type: functional, organism-based
Rattus norvegicus [5] = assay: Oral antiallergy activity in the passive foot anaphylaxis (PFA) model of rat, at a dose of 3.16 (mg/kg); Activity equal to positive control group; type: functional, organism-based
Cavia porcellus [6] = species on record: Cavia porcellus; assay: Oral antiallergy activity in the guinea pig anaphylaxis (GPA) model, at a pretreatment time of 24 h; type: functional; conditions: read-out: PD50
Outline: (§1)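 Fasted, sensitized Dunkin-Hartley guinea pigs, randomized into control (N = 8) and test (N = 4) groups, dosed by gavage at 10 mL/kg in 0.5% Tween 80 in water; theophylline 100 mg/kg po as reference. At the stated pretreatment time, each animal was exposed to aerosolized 1% (w/v) egg albumin at 10 L air/min for up to 5 min. Protection meant no collapse within 5 min. PD50 was calculated by Litchfield–Wilcoxon.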

Histamine H1 receptor = Histamine H1 receptor (Cavia porcellus, UniProt P31389); assay: Inhibitory activity against Tritiated [3H]- mepyramine binding to histamine H1 receptor in guinea pig cerebral cortex; type: tissue-based
Chain of Histamine H1 receptor (P31389 whole entry): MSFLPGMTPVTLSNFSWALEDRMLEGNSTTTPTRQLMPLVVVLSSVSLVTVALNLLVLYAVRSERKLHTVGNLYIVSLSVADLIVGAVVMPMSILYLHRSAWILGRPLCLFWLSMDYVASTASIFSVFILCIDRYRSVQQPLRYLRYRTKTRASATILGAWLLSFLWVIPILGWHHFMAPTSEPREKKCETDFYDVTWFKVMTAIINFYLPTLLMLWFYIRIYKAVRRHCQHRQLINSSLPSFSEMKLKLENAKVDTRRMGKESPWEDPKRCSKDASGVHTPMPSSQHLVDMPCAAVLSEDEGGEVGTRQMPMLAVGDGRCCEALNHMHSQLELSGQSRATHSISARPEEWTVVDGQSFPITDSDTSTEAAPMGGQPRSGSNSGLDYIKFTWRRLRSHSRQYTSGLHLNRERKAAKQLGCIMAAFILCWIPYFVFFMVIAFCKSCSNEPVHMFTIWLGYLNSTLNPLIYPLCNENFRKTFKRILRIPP
Outline: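 Guinea pig (Dunkin-Hartley) cerebral cortex homogenized in cold 50 mM Na-K phosphate pH 7.5, centrifuged at 48000g three times, resuspended 30 mL buffer/g tissue. Six concentrations (1e-5 to 1e-10 M) run in triplicate. IC50 derived by regression of logit % control binding vs log concentration.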

Cavia porcellus [7] = species on record: Cavia porcellus; assay: Oral antiallergy activity in the guinea pig anaphylaxis (GPA) model, at a pretreatment time of 1 h; type: functional; conditions: read-out: PD50; outline: as §1
Cavia porcellus [8] = species on record: Cavia porcellus; assay: Oral antiallergy activity in the guinea pig anaphylaxis (GPA) model of, at a pretreatment time of 5 h; type: functional; conditions: read-out: PD50; outline: as §1
Rattus norvegicus [9] = assay: Oral antiallergy activity in the passive foot anaphylaxis (PFA) model of rat, at a dose of 10 (mg/kg); Activity equal to positive control group; type: functional, organism-based
Rattus norvegicus [10] = assay: Oral antiallergy activity in the passive foot anaphylaxis (PFA) model of rat, at a dose of 0.5 (mg/kg); not significantly different from negative control group; type: functional, organism-based
Rattus norvegicus [11] = assay: Oral antiallergy activity in the passive foot anaphylaxis (PFA) model of rat, at a dose of 3.16 (mg/kg); Activity greater than positive control group; type: functional, organism-based
Rattus norvegicus [12] = assay: Oral antiallergy activity in the passive foot anaphylaxis (PFA) model of rat, at a dose of 1.0 (mg/kg); Activity between positive and negative control groups; type: functional, organism-based
Rattus norvegicus [13] = assay: Oral antiallergy activity in the passive foot anaphylaxis (PFA) model of rat, at a dose of 0.5 (mg/kg); Activity between positive and negative control groups; type: functional, organism-based
Rattus norvegicus [14] = assay: Oral antiallergy activity in the passive foot anaphylaxis (PFA) model of rat, at a dose of 1.0 (mg/kg); type: functional, organism-based

With `CCNCCc1ccc(CN(CC)c2cc(OC)ccc2[C@@H]2CCc3cc(O)ccc3C2)cc1` the PFA (Rattus norvegicus [1]) was “Activity between positive and negative control groups” and the PFA (Rattus norvegicus [2]) was “Activity between positive and negative control groups”.
With `CC(C)C(=O)c1ccc(OCCCN2CCC(C(O)(c3ccc(F)cc3)c3ccc(F)cc3)CC2)cc1` the PFA (Rattus norvegicus [3]) was “Activity greater than positive control group” and the PFA (Rattus norvegicus [4]) was “Activity greater than positive control group”.
For `COc1cc(C(C)=O)ccc1OCCCN1CCC(C(O)(c2ccc(F)cc2)c2ccc(F)cc2)CC1`, the PFA (Rattus norvegicus [5]) was “Active”, the ED50 (Cavia porcellus [6]) was 0.78 mg/kg and the PFA (Rattus norvegicus [3]) was “Active”. It also gave an IC50 (Histamine H1 receptor) of 8 nM, an ED50 (Cavia porcellus [7]) of 1.78 mg/kg and an ED50 (Cavia porcellus [8]) of 0.18 mg/kg. For the same molecule, the PFA (Rattus norvegicus [2]) was “inactive”.
For `CS(=O)(=O)c1ccc(OCCCN2CCC(C(O)(c3ccc(F)cc3)c3ccc(F)cc3)CC2)cc1`, the PFA (Rattus norvegicus [9]) was “Activity equal to positive control group” and the PFA (Rattus norvegicus [4]) was “Activity equal to positive control group”.
With `O=C(O)Cc1ccc(OCCCN2CCC(C(O)(c3ccc(F)cc3)c3ccc(F)cc3)CC2)cc1` the PFA (Rattus norvegicus [9]) was “Activity between positive and negative control groups”, the PFA (Rattus norvegicus [1]) was “Activity between positive and negative control groups” and the PFA (Rattus norvegicus [2]) was “Activity between positive and negative control groups”.
For `COC(=O)c1ccc(OCCCN2CCC(C(O)(c3ccc(F)cc3)c3ccc(F)cc3)CC2)cc1`, the ED50 (Cavia porcellus [6]) was 2.04 mg/kg, the PFA (Rattus norvegicus [10]) was “inactive” and the IC50 (Histamine H1 receptor) was 63 nM. For the same molecule, the PFA (Rattus norvegicus [11]) was “Active”, the ED50 (Cavia porcellus [7]) was 0.72 mg/kg and the PFA (Rattus norvegicus [12]) was “Weak activity”. It also gave an ED50 (Cavia porcellus [8]) of 0.32 mg/kg.
For `O=C(O)c1ccc(OCCCN2CCC(C(O)(c3ccc(F)cc3)c3ccc(F)cc3)CC2)cc1`, the PFA (Rattus norvegicus [13]) was “Activity between positive and negative control groups”, the PFA (Rattus norvegicus [14]) was “Activity between positive and negative control groups” and the PFA (Rattus norvegicus [1]) was “Activity between positive and negative control groups”.
In the case of `OC(c1ccc(F)cc1)(c1ccc(F)cc1)C1CCN(CCCOc2ccccc2)CC1`, the PFA (Rattus norvegicus [5]) is reported as “Activity equal to positive control group”.
In the case of `CC(=O)Nc1ccc(OCCCN2CCC(C(O)(c3ccc(F)cc3)c3ccc(F)cc3)CC2)cc1`, the PFA (Rattus norvegicus [5]) is reported as “Activity equal to positive control group”, the PFA (Rattus norvegicus [3]) is reported as “Activity equal to positive control group” and the PFA (Rattus norvegicus [2]) is reported as “Activity equal to positive control group”.
With `COc1cc(C(C)=O)ccc1OCCCCN1CCC(C(O)(c2ccc(F)cc2)c2ccc(F)cc2)CC1` the PFA (Rattus norvegicus [5]) was “Activity equal to positive control group”.
In the case of `COc1cc(C(C)=O)ccc1OCCCN1CCC(C(O)(c2ccccc2)c2ccc(F)cc2)CC1` (centres undefined), the PFA (Rattus norvegicus [5]) is reported as “Activity equal to positive control group”.
In the case of `NC(=O)c1ccc(OCCCN2CCC(C(O)(c3ccc(F)cc3)c3ccc(F)cc3)CC2)cc1`, the PFA (Rattus norvegicus [10]) is reported as “Activity between positive and negative control groups”, the PFA (Rattus norvegicus [3]) is reported as “Activity between positive and negative control groups” and the PFA (Rattus norvegicus [1]) is reported as “Activity between positive and negative control groups”. The PFA (Rattus norvegicus [12]) was “Activity between positive and negative control groups”.
In the case of `COc1cc(C(C)=O)ccc1OCCCN1CCC(=C(c2ccccc2)c2ccccc2)CC1`, the PFA (Rattus norvegicus [5]) is reported as “Activity equal to positive control group”.
For `CN(C)C(=O)c1ccc(OCCCN2CCC(C(O)(c3ccc(F)cc3)c3ccc(F)cc3)CC2)cc1`, the PFA (Rattus norvegicus [3]) was “Activity between positive and negative control groups”, the PFA (Rattus norvegicus [1]) was “Activity between positive and negative control groups” and the PFA (Rattus norvegicus [2]) was “Activity between positive and negative control groups”.
For `COC(=O)CCc1ccc(OCCCN2CCC(C(O)(c3ccc(F)cc3)c3ccc(F)cc3)CC2)cc1`, the PFA (Rattus norvegicus [10]) was “Activity between positive and negative control groups”, the PFA (Rattus norvegicus [3]) was “Activity between positive and negative control groups” and the PFA (Rattus norvegicus [1]) was “Activity between positive and negative control groups”. The PFA (Rattus norvegicus [12]) was “Activity between positive and negative control groups”.
With `CCOC(=O)c1ccc(OCCCN2CCC(C(O)(c3ccc(F)cc3)c3ccc(F)cc3)CC2)cc1.Cl` the PFA (Rattus norvegicus [13]) was “Weak activity”, the ED50 (Cavia porcellus [6]) was 0.37 mg/kg and the IC50 (Histamine H1 receptor) was 956 nM. For the same molecule, the PFA (Rattus norvegicus [11]) was “Active”, the ED50 (Cavia porcellus [7]) was 1 mg/kg and the PFA (Rattus norvegicus [12]) was “Weak activity”. It also gave an ED50 (Cavia porcellus [8]) of 0.44 mg/kg.
In the case of `CC(=O)c1ccc(OCCCN2CCC(C(O)(c3ccc(F)cc3)c3ccc(F)cc3)CC2)cc1`, the PFA (Rattus norvegicus [5]) is reported as “Activity equal to positive control group”, the PFA (Rattus norvegicus [3]) is reported as “Activity equal to positive control group” and the PFA (Rattus norvegicus [2]) is reported as “Activity equal to positive control group”.
